Test results taken from ChEMBL document CHEMBL3804792, “Discovery and analgesic evaluation of 8-chloro-1,4-dihydropyrido[2,3-b]pyrazine-2,3-dione as a novel potent d-amino acid oxidase inhibitor” (Eur J Med Chem, 2016).
The source made the active and inactive calls.

Columns and labels:
D-amino-acid oxidase [1] = target: D-amino-acid oxidase (Sus scrofa, UniProt P00371); assay: Inhibition of DAAO in porcine kidney homogenate using D-alanine as substrate assessed as pyruvate production incubated for 5 mins by microplate reader analysis
Sequence of D-amino-acid oxidase (Sus scrofa, UniProt P00371) (P00371 whole entry): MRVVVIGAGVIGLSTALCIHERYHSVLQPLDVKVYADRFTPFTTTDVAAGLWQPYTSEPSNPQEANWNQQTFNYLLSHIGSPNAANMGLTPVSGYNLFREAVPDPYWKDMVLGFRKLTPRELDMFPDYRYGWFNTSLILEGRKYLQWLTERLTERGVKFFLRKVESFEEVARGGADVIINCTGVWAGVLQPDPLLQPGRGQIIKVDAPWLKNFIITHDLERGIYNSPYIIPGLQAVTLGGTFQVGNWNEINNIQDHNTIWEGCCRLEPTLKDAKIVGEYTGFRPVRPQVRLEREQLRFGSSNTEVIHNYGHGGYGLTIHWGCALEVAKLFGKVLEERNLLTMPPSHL

D-amino-acid oxidase [2] = target: D-amino-acid oxidase (Homo sapiens, UniProt P14920); assay: Inhibition of human recombinant DAAO using D-alanine as substrate assessed as pyruvate production incubated for 60 mins by microplate reader analysis
Sequence of D-amino-acid oxidase (Homo sapiens, UniProt P14920) (P14920 whole entry): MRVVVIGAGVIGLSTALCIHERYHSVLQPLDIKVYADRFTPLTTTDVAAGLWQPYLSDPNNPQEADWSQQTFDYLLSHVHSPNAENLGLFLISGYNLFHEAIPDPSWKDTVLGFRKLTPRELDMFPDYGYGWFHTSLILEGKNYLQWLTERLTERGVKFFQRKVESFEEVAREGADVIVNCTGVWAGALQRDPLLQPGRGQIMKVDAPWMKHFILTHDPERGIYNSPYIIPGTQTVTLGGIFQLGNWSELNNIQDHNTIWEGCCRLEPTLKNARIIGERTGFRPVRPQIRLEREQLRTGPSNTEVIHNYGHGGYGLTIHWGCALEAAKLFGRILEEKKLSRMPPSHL

D-amino-acid oxidase [3] = target: D-amino-acid oxidase (Rattus norvegicus, UniProt O35078); assay: Inhibition of rat spinal DAAO using D-alanine as substrate assessed as pyruvate production incubated for 60 mins by microplate reader analysis
Sequence of D-amino-acid oxidase (Rattus norvegicus, UniProt O35078) (O35078 whole entry): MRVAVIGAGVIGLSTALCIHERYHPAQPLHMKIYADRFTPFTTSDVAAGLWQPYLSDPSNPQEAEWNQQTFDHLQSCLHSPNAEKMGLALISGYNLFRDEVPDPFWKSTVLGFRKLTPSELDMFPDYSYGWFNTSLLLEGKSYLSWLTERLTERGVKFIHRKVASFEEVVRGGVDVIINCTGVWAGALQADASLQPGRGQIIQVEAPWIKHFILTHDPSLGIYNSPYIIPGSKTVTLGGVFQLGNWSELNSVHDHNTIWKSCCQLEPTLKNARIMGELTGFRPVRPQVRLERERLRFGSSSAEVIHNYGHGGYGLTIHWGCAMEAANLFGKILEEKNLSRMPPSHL

Mus musculus [4] = assay: Reversal of morphine analgesic tolerance in 10 ug, it BID for 7 days morphine pre-treated Swiss mouse assessed as latency of licking/biting/jumping at 10 ug, it administered as single bolus injection 15 mins prior to morphine challenge on day 8 by hot-plate test; format: functional, organism-based
How it was run: (§1)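 Swiss mice (n = 6 per group) received intrathecal saline, morphine, or compound (10 µg) plus morphine twice daily, 12 h apart, for 7 days. On day 8, a single intrathecal saline or compound dose was given 15 min before saline or morphine challenge. Hot plate at 55 ± 0.1 °C with 40 s cut-off; lick/bite/jump latency read before and 0.5, 1, 2 h after injection on days 1, 3, 5, 7, 8. AUC0–2 h analysed by two-way ANOVA with Student-Newman-Keuls test.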

Mus musculus [5] = assay: Attenuation of morphine analgesic tolerance in Swiss mouse assessed as latency of licking/biting/jumping at 10 ug, it bid coadministered with morphine at 12 hr intervals for 7 days by hot-plate test; format: functional, organism-based; how it was run: as §1
Rattus norvegicus [6] = organism: Rattus norvegicus; assay: Effect on contralateral paw withdrawal in Wistar rat spinal nerve ligation-induced neuropathic pain model at 30 ug, it measured after 0.5 to 4 hrs; format: ADME, organism-based; details: in vivo, icv_or_intrathecal
How it was run: (§2)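 Spinal nerve-ligated male Wistar rats, included only with ipsilateral withdrawal threshold < 8 g and no major impairment, dosed intrathecally. Mechanical thresholds (von Frey monofilaments on a metal grid) and radiant-heat paw withdrawal latency (20 s cut-off, mean of three trials 10 min apart) measured on both paws before and 0.5, 1, 2, 4 h after dosing. Thresholds converted to % MPE; two-way ANOVA.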

Rattus norvegicus [7] = assay: Analgesic activity in Wistar rat assessed as inhibition of NMDA-induced pain at 10 ug, it administered 30 mins prior to NMDA challenge measured for 10 mins; format: functional, organism-based
How it was run: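 Male Wistar rats with lumbar intrathecal PE-10 catheters, placement checked by lidocaine-induced hind-limb paralysis; n = 6 per group. Intrathecal saline, MK-801 or compound 30 min before intrathecal NMDA (5 nmol). Scratching, biting and licking duration recorded for 10 min; means ± S.E.M., one-way ANOVA with Student-Newman-Keuls test versus saline.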

Rattus norvegicus [8] = assay: Analgesic activity in it dosed Wistar rat assessed as inhibition of formalin-induced paw flinch response in tonic phase administered as bolus injection 30 mins prior to formalin challenge measured from 10 to 90 mins relative to normal saline control; format: functional
How it was run: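 Intrathecally catheterised male Wistar rats, n = 6 per group. A bolus of 0.1-3 µg was given intrathecally 30 min before 50 µL of 5% formalin s.c. into the dorsal right hindpaw. Flinches counted in 1-min epochs at 10-min intervals over 90 min. […] Saline (10 µL) group as control.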

Mus musculus [9] = assay: Analgesic activity in Swiss mouse assessed as inhibition of formalin-induced tonic pain at 10 mg/kg administered as oral gavage 30 mins prior to formalin challenge measured from 20 to 40 mins relative to normal saline control; format: functional; set-up: scale not given: the % may be the effect or the level left
How it was run: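 Fasted male Swiss mice (18-22 g), n = 6. Dosed 10 mg/kg by oral gavage 30 min before 10 µL of 5% formalin in 0.9% saline injected s.c. into the dorsal right hindpaw. Licking/biting duration was scored manually and pooled over 20-40 min as tonic pain. Drug dissolved in normal saline at pH 7.3-7.5. Compared with a saline control group.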

Mus musculus [10] = assay: Analgesic activity in Swiss mouse assessed as inhibition of formalin-induced acute pain at 0.3 to 10 mg/kg, sc administered 30 mins prior to formalin challenge measured within 5 mins relative to normal saline control; format: functional, organism-based
How it was run: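 Male Swiss mice (18e22 g), n = 6 per group; saline (10 mL/kg) or compound sc 30 min before 10 µL 5% formalin in 0.9% saline sc into dorsal right hindpaw. Licking/biting duration manually pooled over 0–5 min (acute phase) and compared with saline group; one-way ANOVA with Student-Newman-Keuls post-hoc test.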

Rattus norvegicus [11] = assay: Analgesic activity in Wistar rat assessed as inhibition of formalin-induced paw flinch response in acute phase up to 3 ug, it administered as bolus injection 30 mins prior to formalin challenge measured within 10 mins relative to normal saline control; format: functional, organism-based
How it was run: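 Intrathecally catheterized male Wistar rats (n = 6 per group) got a bolus of saline (10 µL) or compound (0.1–3 µg) 30 min before 50 µL 5% formalin sc into dorsal right hindpaw. Flinches counted in 1-min epochs every 10 min for 90 min; acute phase is the first 10 min. Compared with saline by one-way ANOVA and Student-Newman-Keuls test.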

Rattus norvegicus [12] = organism: Rattus norvegicus; assay: Analgesic activity in Wistar rat spinal nerve ligation-induced neuropathic pain model assessed as reduction in mechanical allodynia assessed as increase in ipsilateral paw withdrawal response at 30 ug, it measured after 0.5 to 4 hrs; format: functional, organism-based; how it was run: as §2
Rattus norvegicus [13] = organism: Rattus norvegicus; assay: Analgesic activity in Wistar rat spinal nerve ligation-induced neuropathic pain model assessed as reduction in mechanical allodynia assessed as increase in ipsilateral paw withdrawal response at 30 ug, it measured after 1 hr; format: functional
How it was run: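 Spinal nerve-ligated male Wistar rats, intrathecally catheterised; only rats with threshold <8 g and no major impairment were included. After intrathecal dosing, ipsilateral hind-limb withdrawal threshold to monofilaments was measured on a metal grid after ≥30 min acclimation, at 0.5, 1, 2 and 4 h. n = 6. Results converted to %MPE against baseline.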

Rattus norvegicus [14] = organism: Rattus norvegicus; assay: Analgesic activity in Wistar rat spinal nerve ligation-induced neuropathic pain model assessed as reduction in heat hyperalgesia assessed as increase in ipsilateral paw withdrawal response at 30 ug, it measured after 0.5 to 4 hrs; format: functional, organism-based; how it was run: as §2
[15] = Apparent oral bioavailability in Swiss mouse at 10 mg/kg administered as oral gavage; format: ADME, organism-based; details: in vivo, read-out: Fapp
Rattus norvegicus [16] = organism: Rattus norvegicus; assay: Analgesic activity in Wistar rat spinal nerve ligation-induced neuropathic pain model assessed as reduction in heat hyperalgesia assessed as increase in ipsilateral paw withdrawal response at 30 ug, it measured after 1 hr; format: functional
How it was run: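 Spinal nerve-ligated male Wistar rats, intrathecally catheterised; only those with ipsilateral withdrawal threshold <8 g were used. After intrathecal dosing, radiant heat was applied to the plantar hind paw and withdrawal latency read, cut-off 20 s. Each paw tested three times at 10-min intervals and averaged. n = 6. Read at 0.5, 1, 2 and 4 h.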

Mus musculus [17] = assay: Analgesic activity in sc dosed Swiss mouse assessed as inhibition of formalin-induced tonic pain administered 30 mins prior to formalin challenge measured from 20 to 40 mins relative to normal saline control; format: functional
How it was run: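 Male Swiss mice, n = 6 per group. Dosed s.c. at 0.3-30 mg/kg in saline (10 mL/kg) 30 min before 10 µL of 5% formalin s.c. into the dorsal right hindpaw. Licking/biting time was pooled over 20-40 min as tonic pain. Values compared with saline control. Emax and ED50 taken from the dose-response. One-way ANOVA with Student-Newman-Keuls test.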

Rattus norvegicus [18] = assay: Analgesic activity in Wistar rat assessed as inhibition of NMDA-induced pain at 0.1 ug, it administered 30 mins prior to NMDA challenge measured for 10 mins; format: functional
How it was run: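 Male Wistar rats (180-250 g), n = 6 per group, with intrathecal lumbar PE-10 catheters checked by lidocaine paralysis. Dosed 0.1 µg intrathecally 30 min before 5 nmol NMDA given intrathecally. Duration of scratching, biting and licking recorded for 10 min immediately after NMDA. Saline (10 µL) group as control. One-way ANOVA with Student-Newman-Keuls test.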

| Compound | IC50 (D-amino-acid oxidase [1]) | also measured |
| --- | --- | --- |
| CC(C)Oc1ccnc2[nH]c(=O)c(=O)[nH]c12 | > 100 µM | – |
| Oc1nc2cc(C(F)(F)F)cnc2nc1O | 22.9 µM | – |
| CCOc1ccc2[nH]c(=O)c(=O)[nH]c2n1 | > 100 µM | – |
| O=c1[nH]c2nccc(Br)c2[nH]c1=O | 0.22 µM | IC50 (D-amino-acid oxidase [2]): 2.24 µM; IC50 (D-amino-acid oxidase [3]): 2.24 µM |
| Oc1nc2cccnc2nc1O | 5.7 µM | – |
| Cc1c(Cl)cnc2nc(O)c(O)nc12 | 0.26 µM | IC50 (D-amino-acid oxidase [2]): 1.13 µM; IC50 (D-amino-acid oxidase [3]): 4.16 µM |
| CCc1ccnc2[nH]c(=O)c(=O)[nH]c12 | 2.4 µM | – |
| Oc1noc2cc(Cl)ccc12 | 0.21 µM | IC50 (D-amino-acid oxidase [3]): 0.09 µM |
| Oc1nc2cc(Cl)cnc2nc1O | 6.7 µM | – |
| Cc1c(F)cnc2[nH]c(=O)c(=O)[nH]c12 | 0.15 µM | IC50 (D-amino-acid oxidase [2]): 0.34 µM; IC50 (D-amino-acid oxidase [3]): 0.15 µM |
| O=c1[nH]c2nccc(OCCCc3ccccc3)c2[nH]c1=O | > 300 µM | – |
| O=c1[nH]c2nccc(Cl)c2[nH]c1=O | 0.18 µM | Activity (Mus musculus [4]): Active; Activity (Mus musculus [5]): Active; Activity (Rattus norvegicus [6]): Non-toxic; Activity (Rattus norvegicus [7]): inactive; Activity (Rattus norvegicus [8]): Dose-dependent effect; ED50 (Rattus norvegicus [8]): 0.25 µg; Emax (Rattus norvegicus [8]; Rattus norvegicus, Wistar): 67.1%; Activity (Mus musculus [9]): 30%; IC50 (D-amino-acid oxidase [2]): 0.21 µM; Activity (Mus musculus [10]): inactive; Activity (Rattus norvegicus [11]): inactive; Activity (Rattus norvegicus [12]): Active; MPE (Rattus norvegicus [13]): 54.4%; Activity (Rattus norvegicus [14]): Active; bioavailability [15]: 30%; IC50 (D-amino-acid oxidase [3]): 0.14 µM; MPE (Rattus norvegicus [16]): 80.8%; Activity (Mus musculus [17]): Dose-dependent effect; ED50 (Mus musculus [17]): 1.8 mg/kg; Emax (Mus musculus [17]): 49% |
| Oc1nc2cc(Br)cnc2nc1O | 12.4 µM | – |
| O=c1[nH]c2ncc(Br)c(Br)c2[nH]c1=O | 0.53 µM | – |
| O=c1[nH]c2nccc(C(F)(F)F)c2[nH]c1=O | 0.52 µM | – |
| CCOc1ccnc2[nH]c(=O)c(=O)[nH]c12 | > 100 µM | – |
| O=c1[nH]c2cc(F)cnc2[nH]c1=O | 0.46 µM | – |
| Cc1cnc2nc(O)c(O)nc2c1 | 36.7 µM | – |

| Compound | IC50 (D-amino-acid oxidase [1]) | also measured |
| --- | --- | --- |
| O=C(O)c1cnc2[nH]c(=O)c(=O)[nH]c2c1 | > 1000 µM | – |
| COC(=O)c1cnc2[nH]c(=O)c(=O)[nH]c2c1 | > 1000 µM | – |
| O=c1[nH]c2ccc(OCCc3ccccc3)nc2[nH]c1=O | > 300 µM | – |
| O=c1[nH]c2nccc(OCc3ccccc3)c2[nH]c1=O | > 300 µM | – |
| Oc1nc2ccccc2nc1O | 33.6 µM | – |
| Oc1nc2ccc(Cl)nc2nc1O | 20.3 µM | – |
| Cc1ccc2nc(O)c(O)nc2n1 | 17.7 µM | – |
| COc1ccnc2[nH]c(=O)c(=O)[nH]c12 | 85.7 µM | – |
| O=c1[nH]c2nccc(Oc3ccccc3)c2[nH]c1=O | > 1000 µM | – |
| COc1ccc2nc(O)c(O)nc2n1 | > 100 µM | – |
| Cc1ccnc2[nH]c(=O)c(=O)[nH]c12 | 0.63 µM | – |
| O=c1[nH]c2ncc(Cl)c(Cl)c2[nH]c1=O | 0.65 µM | – |
| O=c1[nH]c2ncc(Cl)c(Br)c2[nH]c1=O | 0.24 µM | IC50 (D-amino-acid oxidase [2]): 1.38 µM; IC50 (D-amino-acid oxidase [3]): 7.99 µM |
| Cc1c(Br)cnc2nc(O)c(O)nc12 | 0.4 µM | – |
| O=c1[nH]c2nccc(OCCc3ccccc3)c2[nH]c1=O | > 300 µM | – |
| C[C@]12N[C@H](Cc3ccccc31)c1ccccc12 [DIZOCILPINE] | – | inhibition (INH) (Rattus norvegicus [18]): 80% |
| O=c1[nH]c2ncc(Br)c(Cl)c2[nH]c1=O | 0.48 µM | – |
| O=c1[nH]c2ccc(OCc3ccccc3)nc2[nH]c1=O | > 300 µM | – |
